ChEMBL document CHEMBL1121928, “Pyrazolo[3,4-d]pyrimidine ribonucleosides as anticoccidials. 1. Synthesis and activity of some nucleosides of purines and 4-(alkylthio)pyrazolo[3,4-d]pyrimidines” (J Med Chem, 1982)

Columns and labels:
Eimeria tenella = assay: Inhibition Eimeria tenella growth; type: functional; conditions: read-out: MEC
Procedure, shortened: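 E. tenella (Weybridge strain) grown in vitro in embryonic chick liver cells. Toxicity to the host liver cells was scored in the same culture system.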

Gallus gallus [1] = species: Gallus gallus; assay: Number of chicks cleared of Eimeria tenella lesions out of a group of 5 when given in a diet of 400 ppm; type: functional
Procedure, shortened: (§1)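 One-week-old chicks were given a simultaneous infection of E. tenella (Weybridge strain) and E. acervulina (Ongar strain). Infection took place 1 day after medication began. Compound was mixed into the diet and fed ad libitum until the end of the test.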

Gallus gallus [2] = species: Gallus gallus; assay: Number of chicks cleared of eimeria tenella lesions out of a group of 5 when given in the diet at 100 ppm; type: functional; procedure, shortened: as §1
Gallus gallus [3] = species: Gallus gallus; assay: Number of chicks cleared of eimeria tenella lesions out of a group of 5 when given in the diet at 200 ppm; type: functional
Procedure, shortened: (§2)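 One-week-old chicks infected with E. tenella (Weybridge strain) together with E. acervulina (Ongar strain) one day after medication began. Compound mixed into the diet and fed ad libitum until the end of the test.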

Gallus gallus [4] = species: Gallus gallus; assay: Number of chicks cleared of eimeria tenella lesions out of a group of 5 when given in the diet at 25 p.p.m.; type: functional; procedure, shortened: as §1
Gallus gallus [5] = species: Gallus gallus; assay: Number of chicks cleared of eimeria tenella lesions out of a group of 5 when given in the diet at 50 p.p.m.; type: functional; procedure, shortened: as §1
Gallus gallus [6] = species: Gallus gallus; assay: Number of chicks cleared of eimeria tenella lesions out of a group of 5 when given in the diet at 200 p.p.m.; type: functional; procedure, shortened: as §1
Gallus gallus [7] = species: Gallus gallus; assay: Number of chicks cleared of eimeria tenella lesions out of a group of 5 when given in the diet at 400 p.p.m.; type: functional; procedure, shortened: as §1
Gallus gallus [8] = species: Gallus gallus; assay: Number of chicks cleared of eimeria tenella lesions out of a group of 5 when given in the diet at 100 p.p.m.; type: functional; procedure, shortened: as §1
Gallus gallus [9] = species: Gallus gallus; assay: Number of chicks out of a group of five that died due to toxicity when given in the diet at 400 ppm; type: organism-based; conditions: chicken, in vivo, po; procedure, shortened: as §2
Gallus gallus [10] = species: Gallus gallus; assay: Number of chicks out of a group of five that died due to toxicity when given in the diet at 200 ppm; type: organism-based; conditions: chicken, in vivo, po; procedure, shortened: as §2
Gallus gallus [11] = species: Gallus gallus; assay: Number of chicks out of a group of five that died due to toxicity when given in the diet at 100 ppm; type: organism-based; conditions: chicken, in vivo, po; procedure, shortened: as §2
Gallus gallus [12] = species: Gallus gallus; assay: Number of chicks cleared of eimeria tenella lesions out of a group of 5 when given in the diet at 400 ppm; type: functional; procedure, shortened: as §1

## CSc1ncnc2[nH]cnc12
Eimeria tenella
  minimal effective concentration: > 20 µg/mL

## CSc1[nH]cnc2nncc1-2
Eimeria tenella
  minimal effective concentration: 20 µg/mL

## CSc1ncnc2c1ncn2[C@@H]1O[C@H](CO)[C@@H](O)[C@@H]1O
Eimeria tenella
  minimal effective concentration: > 20 µg/mL

## CCCCCSc1ncnc2[nH]cnc12
Eimeria tenella
  minimal effective concentration: 20 µg/mL

## CSc1nc(N)nc2c1ncn2[C@@H]1O[C@H](CO)[C@@H](O)[C@H]1O
Eimeria tenella
  minimal effective concentration: 50 µg/mL

## CSc1ncnc2c1ncn2[C@H]1C[C@H](O)[C@@H](CO)O1
Eimeria tenella
  minimal effective concentration: 50 µg/mL

## CSc1ncnc2c1nnn2[C@@H]1O[C@H](CO)[C@@H](O)[C@H]1O
Eimeria tenella
  minimal effective concentration: 1.25 µg/mL

## CCSc1[nH]cnc2ncnc1-2
Eimeria tenella
  minimal effective concentration: > 20 µg/mL

## CCCCCSc1[nH]cnc2nncc1-2
Eimeria tenella
  minimal effective concentration: 5 µg/mL

## CCSc1[nH]cnc2nncc1-2
Gallus gallus [1]
  No. of chicks: 0

## CSc1ncnc2c1ncn2[C@@H]1O[C@H](CO)[C@@H](O)[C@H]1O
Eimeria tenella
  minimal effective concentration: 0.31 µg/mL

## CCSc1ncnc2c1ncn2[C@@H]1O[C@H](CO)[C@@H](O)[C@H]1O
Eimeria tenella
  minimal effective concentration: 1.25 µg/mL

## C/C=C/CSc1ncnc2c1cnn2C1O[C@H](CO)[C@@H](O)[C@H]1O (stereo partly specified)
Gallus gallus [2]
  No. of chicks: 4
Eimeria tenella
  minimal effective concentration: 0.019 µg/mL
Gallus gallus [3]
  No. of chicks: 5
Gallus gallus [4]
  No. of chicks: 0
Gallus gallus [5]
  No. of chicks: 0

## OC[C@H]1OC(n2ncc3c(S)ncnc32)[C@H](O)[C@@H]1O (stereo partly specified)
Gallus gallus [6]
  No. of chicks: 2
Eimeria tenella
  minimal effective concentration: 0.31 µg/mL

## CSc1ncnc2c1cnn2C1O[C@H](CO)[C@@H](O)[C@H]1O (stereo partly specified)
Gallus gallus [6]
  No. of chicks: 3
Gallus gallus [7]
  No. of chicks: 1
Gallus gallus [8]
  No. of chicks: 2
Gallus gallus [9]
  No. of chicks: 4
Gallus gallus [10]
  No. of chicks: 2
Eimeria tenella
  minimal effective concentration: 0.03 µg/mL
Gallus gallus [11]
  No. of chicks: 1
Gallus gallus [4]
  No. of chicks: 0
Gallus gallus [5]
  No. of chicks: 2

## OC[C@H]1OC(n2ncc3cncnc32)[C@H](O)[C@@H]1O (stereo partly specified)
Gallus gallus [6]
  No. of chicks: 1
Eimeria tenella
  minimal effective concentration: 1.3 µg/mL

## C=CCSc1ncnc2c1cnn2C1O[C@H](CO)[C@@H](O)[C@H]1O (stereo partly specified)
Gallus gallus [2]
  No. of chicks: 5
Eimeria tenella
  minimal effective concentration: 0.019 µg/mL
Gallus gallus [3]
  No. of chicks: 5
Gallus gallus [4]
  No. of chicks: 1
Gallus gallus [5]
  No. of chicks: 2

## CSc1nccc2c1ncn2C1O[C@H](CO)[C@@H](O)[C@H]1O (stereo partly specified)
Eimeria tenella
  minimal effective concentration: > 20 µg/mL

## CSc1nc(C)nc2c1ncn2C1O[C@H](CO)[C@@H](O)[C@H]1O (stereo partly specified)
Eimeria tenella
  minimal effective concentration: > 25 µg/mL

## CCSc1ncnc2c1cnn2C1O[C@H](CO)[C@@H](O)[C@H]1O (stereo partly specified)
Gallus gallus [6]
  No. of chicks: 5
Gallus gallus [8]
  No. of chicks: 5
Eimeria tenella
  minimal effective concentration: 0.31 µg/mL
Gallus gallus [4]
  No. of chicks: 2
Gallus gallus [5]
  No. of chicks: 5

## COC(=O)CSc1ncnc2c1cnn2C1O[C@H](CO)[C@@H](O)[C@H]1O (stereo partly specified)
Eimeria tenella
  minimal effective concentration: 20 µg/mL
Gallus gallus [3]
  No. of chicks: 0

## CCCCCSc1ncnc2c1ncn2C1O[C@H](CO)[C@@H](O)[C@H]1O (stereo partly specified)
Eimeria tenella
  minimal effective concentration: > 50 µg/mL

## OC[C@H]1OC(n2ncc3c(SC4CCCC4)ncnc32)[C@H](O)[C@@H]1O (stereo partly specified)
Eimeria tenella
  minimal effective concentration: 5 µg/mL
Gallus gallus [3]
  No. of chicks: 1

## CCCCCSc1ncnc2c1cnn2C1O[C@H](CO)[C@@H](O)[C@H]1O (stereo partly specified)
Gallus gallus [2]
  No. of chicks: 3
Eimeria tenella
  minimal effective concentration: 0.31 µg/mL
Gallus gallus [3]
  No. of chicks: 5
Gallus gallus [4]
  No. of chicks: 0
Gallus gallus [5]
  No. of chicks: 0

## CCCCSc1ncnc2c1cnn2C1O[C@H](CO)[C@@H](O)[C@H]1O (stereo partly specified)
Gallus gallus [2]
  No. of chicks: 1
Eimeria tenella
  minimal effective concentration: 0.019 µg/mL
Gallus gallus [3]
  No. of chicks: 5
Gallus gallus [4]
  No. of chicks: 0
Gallus gallus [5]
  No. of chicks: 0

## CCCCCCSc1ncnc2c1cnn2C1O[C@H](CO)[C@@H](O)[C@H]1O (stereo partly specified)
Gallus gallus [2]
  No. of chicks: 2
Eimeria tenella
  minimal effective concentration: 0.019 µg/mL
Gallus gallus [3]
  No. of chicks: 5
Gallus gallus [4]
  No. of chicks: 0
Gallus gallus [5]
  No. of chicks: 0

## CC(C)Sc1ncnc2c1cnn2C1O[C@H](CO)[C@@H](O)[C@H]1O (stereo partly specified)
Gallus gallus [7]
  No. of chicks: 0
Eimeria tenella
  minimal effective concentration: 0.019 µg/mL

## CCOP(=O)(CCSc1ncnc2c1cnn2C1O[C@H](CO)[C@@H](O)[C@H]1O)OCC (stereo partly specified)
Eimeria tenella
  minimal effective concentration: 5 µg/mL
Gallus gallus [3]
  No. of chicks: 1

## CCCCCCCSc1ncnc2c1cnn2C1O[C@H](CO)[C@@H](O)[C@H]1O (stereo partly specified)
Gallus gallus [6]
  No. of chicks: 1
Eimeria tenella
  minimal effective concentration: 0.31 µg/mL

## CSc1nc(SC)c2ncn(C3O[C@H](CO)[C@@H](O)[C@H]3O)c2n1 (stereo partly specified)
Eimeria tenella
  minimal effective concentration: > 50 µg/mL

## CC(=O)CSc1ncnc2c1cnn2C1O[C@H](CO)[C@@H](O)[C@H]1O (stereo partly specified)
Eimeria tenella
  minimal effective concentration: > 20 µg/mL
Gallus gallus [3]
  No. of chicks: 0

## CCCSc1ncnc2c1cnn2C1O[C@H](CO)[C@@H](O)[C@H]1O (stereo partly specified)
Gallus gallus [6]
  No. of chicks: 4
Gallus gallus [8]
  No. of chicks: 1
Eimeria tenella
  minimal effective concentration: 0.019 µg/mL
Gallus gallus [4]
  No. of chicks: 0
Gallus gallus [5]
  No. of chicks: 0

## Sc1ncnc2nc[nH]c12 [MERCAPTOPURINE ANHYDROUS]
Eimeria tenella
  minimal effective concentration: > 20 µg/mL

## Nc1nc(=S)c2ncn([C@@H]3O[C@H](CO)[C@@H](O)[C@H]3O)c2[nH]1 [THIOGUANOSINE]
Eimeria tenella
  minimal effective concentration: > 50 µg/mL

## OC[C@H]1O[C@@H](n2cnc3c(S)ncnc32)[C@H](O)[C@@H]1O [THIOINOSINE]
Eimeria tenella
  minimal effective concentration: > 20 µg/mL

## Sc1ncnc2[nH]ncc12 [TISOPURINE]
Gallus gallus [12]
  No. of chicks: 0
Eimeria tenella
  minimal effective concentration: > 20 µg/mL
